Measurements gathered from unrelated publications.
Each line is one published result; the experiments were not run side by side.
Dipeptidyl peptidase 2: Dipeptidyl peptidase 2 (Homo sapiens, UniProt Q9UHL4)
PTGS2: Prostaglandin G/H synthase 2 (PTGS2, Homo sapiens, UniProt P35354)
CASP7: Caspase-7 (CASP7, Homo sapiens, UniProt P55210)
ADRA1D: Alpha-1D adrenergic receptor (ADRA1D, Homo sapiens, UniProt P25100)

| SMILES | target | observed | action | technique | tested at | inhibition [%] |
| --- | --- | --- | --- | --- | --- | --- |
| CC(C)C[C@H](NC(=O)[C@H](Cc1ccccc1)NC(=O)c1cnccn1)B(O)O | Serine protease HTRA2, mitochondrial (HTRA2, Homo sapiens, UniProt O43464) | enzyme activity | inhibitor | – | 33 µM | < 5 |
| CN(C)C(=O)COC(=O)Cc1ccc(OC(=O)c2ccc(NC(=N)N)cc2)cc1 | Dipeptidyl peptidase 2 | enzyme activity | inhibitor | – | 10 µM | 20 |
| COCc1c(-c2cc3cc(C)cc(OC)c3s2)c2c(N)ncnn2c1CN1CCNC(=O)C1 | Alpha-2B adrenergic receptor (ADRA2B, Homo sapiens, UniProt P18089) | ligand displacement | – | radioligand | 10 µM | 34 |
| Cn1cc(-c2cc(F)cc(N3CCn4c(cc5c4CCCC5)C3=O)c2CO)cc(Nc2ccc(N3CCN(C4COC4)CC3)cn2)c1=O | Dual specificity tyrosine-phosphorylation-regulated kinase 3 (DYRK3, Homo sapiens, UniProt O43781) | enzyme activity | inhibitor | – | 0.1 µM | 5 |
| CS(=O)(=O)c1ccc(-c2ncccc2-c2nc3ccccc3s2)cc1 | PTGS2 | enzyme activity | inhibitor | absorbance | 10 µM | 84.7 |
| C#Cc1n[nH]c2c(-c3cn(C(C)c4ccccn4)c(=O)[nH]c3=O)cc(F)cc12 (stereo not drawn) | Platelet-derived growth factor receptor beta (PDGFRB, Homo sapiens, UniProt P09619) | enzyme activity | inhibitor | – | 1 µM | 6.6 |
| N=C(N)c1ccc2cc(OC(=O)c3ccc(N=C(N)N)cc3)ccc2c1 | Dipeptidyl peptidase 2 | enzyme activity | inhibitor | – | 10 µM | 29 |
| CCN(CC)CCCC[C@H](NC(=O)[C@H](CC(C)C)NC(=O)[C@H](C)NC(=O)[C@H](Cc1ccccc1)NC(=O)c1ccc(C(C)(C)C)cc1)C(=O)N[C@@H](CO)C(=O)OC | 5-hydroxytryptamine receptor 1B (Htr1b, Rattus norvegicus, UniProt P28564) | ligand displacement | – | radioligand | 10 µM | -11 |
| OC(c1ccc(F)cc1)C(F)(F)CCN1CCC(O)(c2ccc(Cl)cc2)CC1 (racemic) | Sigma non-opioid intracellular receptor 1 (SIGMAR1, Cavia porcellus, UniProt Q60492) | ligand displacement | – | radioligand | 10 µM | > 50 |
| Cc1ccc(-c2nc3ccccc3s2)c(-c2ccc(O)cc2)c1 | PTGS2 | enzyme activity | inhibitor | absorbance | 10 µM | 35.4 |
| CC(=O)N[C@@H](CC(=O)O)C(=O)N[C@@H](CC(N)=O)C(=O)N[C@@H](CC(C)C)C(=O)N[C@H](C=O)CC(=O)O | CASP7 | enzyme activity | inhibitor | – | 0.5 µM | 89 |
| CS(=O)(=O)c1ccc(-c2ncc(Cl)cc2-c2nc3ccccc3s2)cc1 | PTGS2 | enzyme activity | inhibitor | absorbance | 10 µM | 98 |
| Cn1cc(-c2cccc(N3CCc4c(sc5c4CC(C)(C)C5)C3=O)c2CO)cc(Nc2ccncn2)c1=O | Protein kinase C zeta type (PRKCZ, Homo sapiens, UniProt Q05513) | enzyme activity | inhibitor | – | 1 µM | 10 |
| Nc1ccc(-c2nc3ccccc3s2)c(-c2cccc(O)c2)c1 | PTGS2 | enzyme activity | inhibitor | absorbance | 10 µM | 33.3 |
| CCOC(=O)c1ccc(OC(=O)CCCCCNC(=N)N)cc1 | CASP7 | enzyme activity | inhibitor | – | 10 µM | 1 |
| CN(C)Cc1ccc(-c2nc3ccccc3s2)c(-c2ccc(O)cc2)c1 | PTGS2 | enzyme activity | inhibitor | absorbance | 10 µM | 0 |
| O=C(Nc1cccnn1)N1CCN([C@@H]2CCOc3cc(C(F)(F)F)ccc32)CC1 | Melanocyte-stimulating hormone receptor (Mc1r, Mus musculus, UniProt Q01727) | cell-free assay | – | – | 20 µM | 0 |
| N#Cc1ccc(NCCNCC(=O)N2N=CCC2C#N)nc1 (stereo not drawn) | Dipeptidyl peptidase 2 | enzyme activity | inhibitor | – | 1 µM | 8 |
| CC(C)Cn1cnc2c(N)nc3ccccc3c21 | ADRA1D | ligand displacement | – | radioligand | 10 µM | 76 |
| CN(C)Cc1ccc(-c2nc3ccccc3s2)c(-c2cccc(O)c2)c1 | PTGS2 | enzyme activity | inhibitor | absorbance | 10 µM | 1 |
| CC(C)N1CCC[C@H]1CNC(=O)c1cn(C2CCCC2)c(=O)c2c1c1ccccc1n2C | ADRA1D | ligand displacement | – | radioligand | 10 µM | 9 |
